Experimental data published in ChEMBL document CHEMBL3102836, “Dioxatricyclic and oxabicyclic polyketides from Trichocladium opacum” (J Nat Prod, 2014).
Active and inactive are the calls of the source. The calls are words filed in the database; no cut-off is given here.

Columns and labels:
Assay type in all cases: functional, cell-based
SW480 [1] = test: Cytotoxicity against human SW480 cells at 20 ug/ml after 48 hrs by MTS assay
Method in brief: (§1)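 Single-concentration test at 20 μg/mL. Triplicate wells seeded at (2−5) × 10^3 cells, attached overnight, then medium replaced with compound-containing medium (100 mM DMSO stock; vehicle wells 0.1% DMSO); cisplatin positive control. 48 h exposure at 37 °C, humidified 5% CO2. MTS added, 90 min at 37 °C in dark, read at 490 nm.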

HCT-116 [2] = test: Cytotoxicity against human HCT116 cells at 20 ug/ml after 48 hrs by MTS assay; method in brief: as §1
A549 [3] = test: Cytotoxicity against human A549 cells at 20 ug/ml after 48 hrs by MTS assay; method in brief: as §1
HeLa [4] = test: Cytotoxicity against human HeLa cells at 20 ug/ml after 48 hrs by MTS assay; method in brief: as §1
HCT-116 [5] = test: Cytotoxicity against human HCT116 cells after 48 hrs by MTS assay; conditions: HCT-116, 48 h
Method in brief: (§2)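 Triplicate wells seeded at (2−5) × 10^3 cells (by growth rate), attached overnight, then medium replaced with medium carrying serial dilutions from 100 mM DMSO stocks (vehicle wells 0.1% DMSO); cisplatin positive control. 48 h at 37 °C, humidified 5% CO2. MTS added, 90 min at 37 °C in dark, absorbance 490 nm; IC50 reported.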

A549 [6] = test: Cytotoxicity against human A549 cells after 48 hrs by MTS assay; conditions: A549, 48 h; method in brief: as §2
SW480 [7] = test: Cytotoxicity against human SW480 cells after 48 hrs by MTS assay; conditions: SW480, 48 h; method in brief: as §2
HeLa [8] = test: Cytotoxicity against human HeLa cells after 48 hrs by MTS assay; method in brief: as §2

Row | Compound | Activity (SW480 [1]) | Activity (HCT-116 [2]) | Activity (A549 [3]) | Activity (HeLa [4]) | IC50 (HCT-116 [5]) | IC50 (A549 [6]) | IC50 (SW480 [7]) | IC50 (HeLa [8])
1 | C[C@@H]1C=C[C@H](O)[C@H]2O[C@@]3(C)OC(=O)[C@@]12[C@H]3O | inactive | inactive | inactive | inactive |  |  |  | 
2 | COC(=O)[C@]12[C@H](C)[C@H](C[C@H](O)[C@H]1O)O[C@H]2C(C)=O | inactive | inactive | inactive | inactive |  |  |  | 
3 | C[C@@H]1CC[C@H](O)[C@H]2O[C@@]3(C)OC(=O)[C@@]12[C@H]3O |  |  |  | inactive | 56.6 µM | 61 µM | 51.9 µM | 
4 | C[C@@H]1C=C[C@H](O)[C@H]2O[C@@]3(C)OC(=O)[C@@]12[C@@H]3O |  |  |  | inactive | 48.8 µM | 83.6 µM | 54.9 µM | 
5 | C[C@@H](O)[C@@H](O)[C@]12C(=O)O[C@H](C=C[C@@H]1C)[C@H]2O |  |  |  |  | 41.7 µM | 52.3 µM | 43.6 µM | 44.3 µM
